KCNK9 inh = inhibitors of human KCNK9 two-pore domain potassium channel; AID 488922; HEK293 KCNK9, FluxOR thallium flux fluorescence; active compounds read low; 310,000 compounds, 1.2% hits; B-score at 10 µM; Q9NPC2;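 active = ratio B-score over 3 SD below the library mean, with starting fluorescence within 5 SD of its mean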;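 also: negative B-score means less thallium flux so channel inhibition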
KCNQ1 inh = inhibitors of human KCNQ1 potassium channel | P51787 | CHO-K1 KCNQ1, FluxOR thallium flux fluorescence; active compounds read high | B-score at 10 µM | 310,000 compounds, 1.3% hits;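 active = compounds whose thallium flux B-score, printed positive for inhibition, exceeds three library SD while starting fluorescence stays within three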;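 also: channel opened by potassium depolarization with thallium stimulus after 20 min compound exposure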
Target sequence (P51787 whole entry, looked up): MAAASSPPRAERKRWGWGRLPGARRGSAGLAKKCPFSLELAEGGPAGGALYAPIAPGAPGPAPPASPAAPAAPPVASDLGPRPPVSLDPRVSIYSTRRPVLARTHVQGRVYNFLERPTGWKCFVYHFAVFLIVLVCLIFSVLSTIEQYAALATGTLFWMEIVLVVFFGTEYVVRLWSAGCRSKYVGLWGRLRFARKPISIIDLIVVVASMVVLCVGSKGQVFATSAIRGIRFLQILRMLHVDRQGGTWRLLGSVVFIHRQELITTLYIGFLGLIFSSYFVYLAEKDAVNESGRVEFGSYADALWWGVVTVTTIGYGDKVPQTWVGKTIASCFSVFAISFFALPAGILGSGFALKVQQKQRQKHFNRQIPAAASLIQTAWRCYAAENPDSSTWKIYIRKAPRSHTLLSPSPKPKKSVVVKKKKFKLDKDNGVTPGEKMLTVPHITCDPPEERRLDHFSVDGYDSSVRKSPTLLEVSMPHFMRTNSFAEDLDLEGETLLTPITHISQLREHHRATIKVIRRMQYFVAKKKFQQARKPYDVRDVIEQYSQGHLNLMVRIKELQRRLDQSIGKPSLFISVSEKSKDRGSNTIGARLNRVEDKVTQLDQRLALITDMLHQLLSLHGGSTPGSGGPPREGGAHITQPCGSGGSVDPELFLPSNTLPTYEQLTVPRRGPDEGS
hERG protect = compounds protecting human hERG from proarrhythmic drug block | Q12809 | CHO-hERG, FluxOR thallium flux, dofetilide IC70 present | activation (rescue from dofetilide block), less the hit threshold, % at 10 µM | 310,000 compounds, 0.51% hits | AID 1511;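 active = activation above the mean of controls blocked by dofetilide plus 5 SD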;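 also: thallium influx through hERG after potassium depolarization seen as dye fluorescence rise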
KCNQ1 act = potentiates or activates the human KCNQ1 potassium channel | P51787 | CHO-K1 KCNQ1, thallium flux FluxOR fluorescence; active compounds read high | B-score at 10 µM | 310,000 compounds, 0.35% hits | AID 2648;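 active = fluorescence ratio B-score, a plate-corrected score, at least three library SD, with initial intensity B-score within 5 SD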
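Medium – assay buffer, equal DMSO in all wells · Material – CHO-K1 cell line with stable KCNQ1 potassium channel expression · Signal – kinetic FluxOR thallium fluorescence, 10-s 1-Hz baseline, 110-s post-stimulus read · Compound – single concentration per compound, DMSO matched to controls · Schedule – 37 °C overnight plating, 90-min dark dye load, 20-min compound pretreatment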
KCNK3 block = human KCNK3 channel inhibition, primary screen; O14649; CHO-KCNK3 thallium flux, FluxOR fluorescence; active compounds read low; B-score at 10 µM; 340,000 compounds, 0.84% hits; AID 602410;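 active = B-score under library mean minus 4 SD, starting fluorescence ratio at most library mean plus 5 SD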;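 also: more negative B-score means stronger inhibition of thallium flux through KCNK3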
Kir21 block = Kir2.1 (mouse) channel inhibition; B-score at 10 µM; HEK293-Kir2.1, FluxOR thallium flux fluorescence; active compounds read low; 310,000 compounds, 0.85% hits; AID 1672;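 active = fluorescence ratio B-score at or below minus 3 SD of library scores, with starting-brightness B-score within 2 SD, cut at about -4.2 in these data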;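 also: channel flux triggered by added potassium and thallium sulfate stimulus; B-score of peak minus minimum fluorescence over baseline after thallium stimulus; more negative B-score means stronger Kir2.1 block with less thallium influx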
KCNK9 block conf = confirmation of human KCNK9 potassium channel inhibitors. HEK293 KCNK9 cells, FluxOR thallium flux fluorescence. AID 492992. shares compounds with KCNK9 inh. 4,900 compounds, 43% hits. inhibition, % at 10 µM;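 active = thallium signal inhibited by more than 5 SD of the compound-free buffer control wells, on both duplicate plates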;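 also: 0% = assay buffer control wells without compound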
Kir21 sel = mouse Kir2.1 off-target activity of KCNK9 modulators; shares compounds with KCNK9 inh; Kir2.1 cells, FluxOR thallium flux fluorescence; inhibition, % at 10 µM; 4,900 compounds, 4% hits; AID 492993;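 active = thallium signal drop more than 5 SD beyond the mean of the no-compound control wells, seen in both duplicate plates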;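 also: signal is fluorescence rise after thallium addition divided by baseline fluorescence; plate controls were assay buffer only for no effect and full block by chlorpromazine control for full effect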
HEK293 Tl ctr = non-induced cell nonspecific activity of KCNK9 modulators; shares compounds with KCNK9 inh; non-induced KCNK9-HEK293, FluxOR thallium flux; inhibition, % at 10 µM; 4,900 compounds, 40% hits; AID 492997;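 active = thallium signal drop beyond 5 SD of the untreated control mean, on both duplicate plates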;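 also: plate controls were buffer only IC0 wells for no effect and SID17386958 at its maximal inhibitory level for full effect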
The depositor's hits bear a star; i = inactive; · = no result given. Hits are enriched below; roughly 3.7% of the tested compounds scored in any of these assays.

SMILES	KCNK9 inh	KCNQ1 inh	hERG protect	KCNQ1 act	KCNK3 block	Kir21 block	KCNK9 block conf	Kir21 sel	HEK293 Tl ctr
CC(=O)c1ccc(OCCCC(=O)Nc2ccc(C)c(S(=O)(=O)N3CCCCC3)c2)cc1	·	·	·	·	i	·	·	·	·
CCCCn1c(N)c(N(CCOC)C(=O)C2CCN(S(=O)(=O)c3ccc(Cl)cc3)CC2)c(=O)[nH]c1=O	i	i	-12.0	i	i	0.26	·	·	·
COc1cccc(CN2CCN(S(=O)(=O)c3ccccc3)CC2)c1OC	i	i	-10.4	i	i	-0.73	·	·	·
CN(Cc1ccc(Cl)c(Cl)c1)C(=O)c1ccccc1SCC(=O)N1CCCC1	·	·	·	·	i	·	·	·	·
O=C(NNC(=O)c1cc(-c2cccc(Br)c2)nc2ccccc12)c1csc(N2CCOCC2)n1	i	i	-13.3	i	i	-0.08	·	·	·
CCN1C[C@@H]2[C@@H]3C(=O)N(C)C(=O)[C@@H]3[C@](CC)(C1=O)N2C(=O)c1ccc(C(C)(C)C)cc1	·	·	·	·	i	·	·	·	·
CC(C)(C)n1nnnc1C(c1cccs1)N(Cc1ccc(Cl)cc1)CC1CCCO1 (centres undefined)	-16.5*	i	-9.4	i	i	-0.02	62.5%*	i	42.5%*
CC(=O)NC(c1ccc2ccccc2c1)c1ccc2cccnc2c1O (centres undefined)	i	i	-2.6	i	i	-1.44	·	·	·
Cc1c(C)n(C(=O)CN2CCN(c3ccccn3)CC2)c2ccccc12	i	i	-16.1	i	i	0.14	i	i	i
CC(C)N1CCN(S(=O)(=O)c2ccccc2)c2ccccc21	·	·	·	·	i	·	·	·	·
O=C(CSc1nccc(-c2cccs2)n1)Nc1ccc(F)c(Cl)c1	-8.24*	i	-2.0	i	i	-0.84	i	i	37.0%*
CCOc1ccccc1N1CCN(C(=O)C(Sc2ccccc2)c2ccccc2)CC1 (centres undefined)	-12.2*	i	-8.6	i	i	0.83	56.0%*	i	28.5%*
CCCCCCCn1c2c(c(=N)c3ccccc31)CCC2	-10.1*	i	-31.2	i	-11.3*	-6.72*	47.0%*	77.0%*	i
CCn1c(=O)c(CCC(=O)N2CCOCC2)c(C)c2c(C)nn(-c3ccccc3)c21	i	i	-10.4	i	i	-0.84	i	i	i
OCC1(Cc2ccccc2C(F)(F)F)CCN(Cc2ccccc2)CC1	i	i	-17.1	i	i	-0.25	i	i	i
c1ccc(-c2nc(NCc3cccnc3)c3oc4ccccc4c3n2)cc1	-10.4*	i	7.9*	i	i	0.33	38.0%*	i	32.0%*
O=C(Nc1nnc(C2CC2)s1)c1cc(-c2ccccc2)nn1-c1ccccc1	-9.42*	i	-6.3	i	i	-0.18	29.5%*	i	i
COc1ccc(S(=O)(=O)N2CCCCC2C)cc1 (centres undefined)	i	i	-9.5	i	i	0.36	·	·	·
CCOC(=O)c1ccc(N2C(=O)c3n[nH]c(-c4ccco4)c3C2c2cccc([N+](=O)[O-])c2)cc1 (centres undefined)	-9.44*	i	-8.3	i	i	2.39	64.0%*	i	30.5%*
Cc1ccnc2nc(C(=O)OCC(=O)Nc3ccc([N+](=O)[O-])cc3Br)nn12	·	·	·	·	i	·	·	·	·
COCCCN1CCN(C2Cc3ccccc3Sc3ccc(Cl)cc32)CC1 (centres undefined)	i	i	-25.5	i	i	-2.26	·	·	·
Oc1ccc(C[C@H]2CNCCN2CC2CCCCC2)cc1	i	i	-5.2	i	i	0.07	·	·	·
